Experimental data as given in ChEMBL document CHEMBL6134764, “Synthesis and biological evaluation of novel D-ring fused steroidal N(2)-substituted-1,2,3-triazoles” (RSC Med Chem, 2025).
The source made the active and inactive calls. The rule behind the calls is not given here.

Target: Estrogen receptor beta (Homo sapiens) (UniProt Q92731)
Test: Binding affinity to human recombinant ERbeta ligand binding domain extracted from saccharomyces cerevisiae coexpressing yellow fluorescent protein assessed as relative binding affinity at 10 uM incubated for 14 to 16 hrs by fluorimetry based fluorescence microscopic analysis
Conditions: time 14-16 hrs
Method in brief: (§1)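 S. cerevisiae FY250 carrying receptor LBD–EYFP fusions (human ERα, ERβ, AR; rat GR); raffinose drop-out medium, grown to OD600 ~0.6, fusion induced with 2% galactose. Compounds 10 μM (ER, AR) or 100 μM (GR), 14–16 h, 25 °C, dark; DMSO solvent control. Fluorescence at ex/em 485/538 nm, triplicate; fold change vs DMSO (normalized to 1).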

Sequence of Estrogen receptor beta (Homo sapiens) (Q92731 whole entry, the tested form may be a part): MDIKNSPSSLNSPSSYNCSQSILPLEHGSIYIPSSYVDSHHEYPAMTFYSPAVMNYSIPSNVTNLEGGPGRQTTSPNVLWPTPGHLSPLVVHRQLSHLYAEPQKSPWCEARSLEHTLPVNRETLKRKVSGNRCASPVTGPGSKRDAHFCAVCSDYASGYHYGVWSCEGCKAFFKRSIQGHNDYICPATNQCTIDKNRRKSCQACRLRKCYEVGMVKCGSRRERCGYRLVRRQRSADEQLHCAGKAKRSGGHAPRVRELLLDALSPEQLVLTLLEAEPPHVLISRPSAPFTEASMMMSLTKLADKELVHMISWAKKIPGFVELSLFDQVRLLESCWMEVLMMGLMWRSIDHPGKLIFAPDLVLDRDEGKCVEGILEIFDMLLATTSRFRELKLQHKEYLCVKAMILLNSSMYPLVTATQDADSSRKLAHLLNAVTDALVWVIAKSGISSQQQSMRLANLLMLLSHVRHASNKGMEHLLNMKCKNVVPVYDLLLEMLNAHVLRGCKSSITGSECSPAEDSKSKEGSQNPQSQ

| SMILES | Activity |
| --- | --- |
| Cn1nc2c(n1)[C@@]1(C)CC[C@H]3[C@@H](CC=C4C[C@@H](O)CC[C@@]43C)[C@@H]1C2 | Active |
| C[C@]12CC[C@@H]3c4ccc(OCc5ccccc5)cc4CC[C@H]3[C@@H]1Cc1nn(Cc3ccccc3)nc12 | Active |
| CC(=O)O[C@H]1CC[C@@]2(C)C(=CC[C@@H]3[C@@H]2CC[C@]2(C)c4nn(C(C)=O)nc4C[C@@H]32)C1 | Active |

Test system: Huh-7
Test: Cytotoxicity against human Huh-7 cells assessed as reduction in cell viability incubated for 72 hrs by resazurin assay
Conditions: Huh-7, 72 h

| SMILES | IC50 [µM] |
| --- | --- |
| C[C@]12CC[C@H](O)CC1=CC[C@@H]1[C@@H]2CC[C@]2(C)c3nn(CCN)nc3C[C@@H]12 | 22.3 |

Target: T1, Estrogen receptor (Homo sapiens) (UniProt P03372)
T1 sequence (whole entry): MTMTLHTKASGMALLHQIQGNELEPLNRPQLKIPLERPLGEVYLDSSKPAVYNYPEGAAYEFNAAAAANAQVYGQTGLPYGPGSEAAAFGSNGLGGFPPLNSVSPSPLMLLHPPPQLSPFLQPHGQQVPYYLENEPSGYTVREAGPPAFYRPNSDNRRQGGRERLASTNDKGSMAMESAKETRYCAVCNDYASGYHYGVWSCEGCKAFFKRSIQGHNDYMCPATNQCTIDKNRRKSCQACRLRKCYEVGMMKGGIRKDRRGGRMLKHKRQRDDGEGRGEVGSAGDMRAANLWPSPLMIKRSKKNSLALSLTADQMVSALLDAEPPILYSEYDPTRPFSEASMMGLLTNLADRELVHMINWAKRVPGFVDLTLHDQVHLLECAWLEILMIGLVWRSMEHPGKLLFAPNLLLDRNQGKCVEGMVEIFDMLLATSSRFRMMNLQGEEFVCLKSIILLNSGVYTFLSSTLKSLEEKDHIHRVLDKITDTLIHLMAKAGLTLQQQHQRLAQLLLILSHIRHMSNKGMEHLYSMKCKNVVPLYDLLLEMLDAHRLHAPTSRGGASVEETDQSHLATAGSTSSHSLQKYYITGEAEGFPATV
Test: Binding affinity to human recombinant ERalpha ligand binding domain extracted from saccharomyces cerevisiae coexpressing yellow fluorescent protein assessed as relative binding affinity at 10 uM incubated for 14 to 16 hrs by fluorimetry based fluorescence microscopic analysis
Conditions: time 14-16 hrs
Method in brief: as §1

| SMILES | Activity |
| --- | --- |
| CCOC(=O)Cn1nc2c(n1)[C@@]1(C)CC[C@H]3[C@@H](CC=C4C[C@@H](O)CC[C@@]43C)[C@@H]1C2 | inactive |
| Cn1nc2c(n1)[C@@]1(C)CC[C@H]3[C@@H](CC=C4C[C@@H](O)CC[C@@]43C)[C@@H]1C2 | inactive |
| CCn1nc2c(n1)[C@@]1(C)CC[C@H]3[C@@H](CC=C4C[C@@H](O)CC[C@@]43C)[C@@H]1C2 | inactive |
| CC(=O)O[C@H]1CC[C@@]2(C)C(=CC[C@@H]3[C@@H]2CC[C@]2(C)c4nn(C(C)=O)nc4C[C@@H]32)C1 | inactive |

The remaining lines, values ahead:

| Activity | SMILES |
| --- | --- |
| inactive | Cn1nc2c(n1)[C@@]1(C)CC[C@@H]3c4ccc(OCc5ccccc5)cc4CC[C@H]3[C@@H]1C2 |
| inactive | CCCCCCCCn1nc2c(n1)[C@@]1(C)CC[C@@H]3c4ccc(OCc5ccccc5)cc4CC[C@H]3[C@@H]1C2 |
| inactive | C[C@]12CC[C@H](O)CC1=CC[C@@H]1[C@@H]2CC[C@]2(C)c3nn(Cc4ccccc4)nc3C[C@@H]12 |
| inactive | CCCCn1nc2c(n1)[C@@]1(C)CC[C@H]3[C@@H](CC=C4C[C@@H](O)CC[C@@]43C)[C@@H]1C2 |
| inactive | C[C@]12CC[C@@H]3c4ccc(OCc5ccccc5)cc4CC[C@H]3[C@@H]1Cc1nn(Cc3ccccc3)nc12 |
| inactive | C[C@]12CC[C@H](O)CC1=CC[C@@H]1[C@@H]2CC[C@]2(C)c3nn(CCN)nc3C[C@@H]12 |
| inactive | CCn1nc2c(n1)[C@@]1(C)CC[C@@H]3c4ccc(OCc5ccccc5)cc4CC[C@H]3[C@@H]1C2 |

Test system: HCT-116
Test: Cytotoxicity against human HCT-116 cells assessed as reduction in cell viability incubated for 72 hrs by resazurin assay
Conditions: HCT-116, 72 h

| SMILES | IC50 [µM] |
| --- | --- |
| C[C@]12CC[C@H](O)CC1=CC[C@@H]1[C@@H]2CC[C@]2(C)c3nn(CCN)nc3C[C@@H]12 | 22.3 |

Target: T2, Androgen receptor (Homo sapiens) (UniProt P10275)
T2 sequence (whole entry): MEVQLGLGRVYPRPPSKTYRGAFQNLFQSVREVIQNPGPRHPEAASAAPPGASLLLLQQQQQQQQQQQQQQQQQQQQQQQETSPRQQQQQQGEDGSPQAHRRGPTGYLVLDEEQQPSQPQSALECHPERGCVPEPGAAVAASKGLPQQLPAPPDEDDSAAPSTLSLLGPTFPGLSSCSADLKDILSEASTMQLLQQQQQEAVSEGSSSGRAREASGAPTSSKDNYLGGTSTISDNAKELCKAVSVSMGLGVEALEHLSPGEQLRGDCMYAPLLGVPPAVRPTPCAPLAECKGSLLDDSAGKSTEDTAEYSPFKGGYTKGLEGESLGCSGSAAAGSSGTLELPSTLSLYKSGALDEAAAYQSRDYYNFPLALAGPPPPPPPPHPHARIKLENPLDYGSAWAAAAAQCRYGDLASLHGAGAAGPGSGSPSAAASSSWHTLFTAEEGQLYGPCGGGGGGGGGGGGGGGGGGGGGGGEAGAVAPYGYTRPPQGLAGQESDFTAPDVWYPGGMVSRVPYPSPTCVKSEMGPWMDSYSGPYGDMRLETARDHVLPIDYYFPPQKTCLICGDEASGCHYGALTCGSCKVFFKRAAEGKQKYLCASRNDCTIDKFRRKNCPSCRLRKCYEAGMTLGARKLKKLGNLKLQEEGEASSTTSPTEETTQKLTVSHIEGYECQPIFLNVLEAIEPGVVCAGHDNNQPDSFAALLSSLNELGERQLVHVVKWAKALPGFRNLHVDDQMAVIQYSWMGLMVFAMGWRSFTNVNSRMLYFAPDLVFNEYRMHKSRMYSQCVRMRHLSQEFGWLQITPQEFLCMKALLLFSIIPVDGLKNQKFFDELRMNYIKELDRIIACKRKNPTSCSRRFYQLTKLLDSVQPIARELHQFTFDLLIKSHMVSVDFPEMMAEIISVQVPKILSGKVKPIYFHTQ
Test: Binding affinity to human recombinant androgen receptor ligand binding domain extracted from saccharomyces cerevisiae coexpressing yellow fluorescent protein assessed as relative binding affinity at 10 uM incubated for 14 to 16 hrs by fluorimetry based fluorescence microscopic analysis
Conditions: time 14-16 hrs
Method in brief: as §1

| SMILES | Activity |
| --- | --- |
| CCOC(=O)Cn1nc2c(n1)[C@@]1(C)CC[C@H]3[C@@H](CC=C4C[C@@H](O)CC[C@@]43C)[C@@H]1C2 | inactive |
| Cn1nc2c(n1)[C@@]1(C)CC[C@H]3[C@@H](CC=C4C[C@@H](O)CC[C@@]43C)[C@@H]1C2 | inactive |
| CCn1nc2c(n1)[C@@]1(C)CC[C@H]3[C@@H](CC=C4C[C@@H](O)CC[C@@]43C)[C@@H]1C2 | inactive |
| CC(=O)O[C@H]1CC[C@@]2(C)C(=CC[C@@H]3[C@@H]2CC[C@]2(C)c4nn(C(C)=O)nc4C[C@@H]32)C1 | inactive |

Second part, the compound after the results:

| Activity | SMILES |
| --- | --- |
| inactive | Cn1nc2c(n1)[C@@]1(C)CC[C@@H]3c4ccc(OCc5ccccc5)cc4CC[C@H]3[C@@H]1C2 |
| inactive | CCCCCCCCn1nc2c(n1)[C@@]1(C)CC[C@@H]3c4ccc(OCc5ccccc5)cc4CC[C@H]3[C@@H]1C2 |
| inactive | C[C@]12CC[C@H](O)CC1=CC[C@@H]1[C@@H]2CC[C@]2(C)c3nn(Cc4ccccc4)nc3C[C@@H]12 |
| inactive | CCCCn1nc2c(n1)[C@@]1(C)CC[C@H]3[C@@H](CC=C4C[C@@H](O)CC[C@@]43C)[C@@H]1C2 |
| inactive | C[C@]12CC[C@@H]3c4ccc(OCc5ccccc5)cc4CC[C@H]3[C@@H]1Cc1nn(Cc3ccccc3)nc12 |
| inactive | C[C@]12CC[C@H](O)CC1=CC[C@@H]1[C@@H]2CC[C@]2(C)c3nn(CCN)nc3C[C@@H]12 |
| inactive | CCn1nc2c(n1)[C@@]1(C)CC[C@@H]3c4ccc(OCc5ccccc5)cc4CC[C@H]3[C@@H]1C2 |

Test system: not listed separately
Test: Toxicity in human hTERT-BJ cells assessed as reduction in cell viability at 0.01 to 100 uM incubated for 72 hrs by resazurin assay
Assay type: cell-based
Conditions: dose 0.01-100 µM
Method in brief: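 hTERT-immortalized BJ-5ta foreskin fibroblasts grown in high-glucose DMEM with 20% Medium 199 and 10% FBS. Exposed to 0.01–100 μM for 72 h, then 0.01 mg/mL resazurin for 2 h, fluorescence at 584 nm; n = 3; one-way ANOVA with Dunnett's test vs control.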

| SMILES | Activity |
| --- | --- |
| C[C@]12CC[C@H](O)CC1=CC[C@@H]1[C@@H]2CC[C@]2(C)c3nn(CCN)nc3C[C@@H]12 | Toxic |

Test system: MDA-MB-231
Test: Cytotoxicity against human MDA-MB-231 cells assessed as reduction in cell viability incubated for 72 hrs by resazurin assay
Conditions: MDA-MB-231, 72 h

| SMILES | IC50 [µM] |
| --- | --- |
| C[C@]12CC[C@H](O)CC1=CC[C@@H]1[C@@H]2CC[C@]2(C)c3nn(CCN)nc3C[C@@H]12 | 22.3 |

Target: T3, Aldo-keto reductase family 1 member C4 (Homo sapiens) (UniProt P17516)
T3 sequence (whole entry): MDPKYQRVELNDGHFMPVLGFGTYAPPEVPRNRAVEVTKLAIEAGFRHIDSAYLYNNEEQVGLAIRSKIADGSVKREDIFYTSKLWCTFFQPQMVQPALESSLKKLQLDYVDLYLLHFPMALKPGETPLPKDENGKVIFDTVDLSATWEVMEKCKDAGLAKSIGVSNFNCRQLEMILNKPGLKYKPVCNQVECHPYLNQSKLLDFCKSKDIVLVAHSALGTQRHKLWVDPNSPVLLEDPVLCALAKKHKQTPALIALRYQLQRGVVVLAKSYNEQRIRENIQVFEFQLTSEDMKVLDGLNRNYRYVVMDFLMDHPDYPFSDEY
Test: Inhibition of N-terminal his-tagged recombinant human AKR1C4 assessed as NADPH consumption using 9,10-phenanthrenequinone as substrate at 33 uM by fluorescence spectroscopic analysis relative to control
Conditions: not given
Method in brief: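 N-His-tagged human AKR1C4 from E. coli BL21(DE3), purified by Ni-affinity and size exclusion. Enzyme at 160 μg/mL with 17 μM 9,10-phenanthrenequinone and 250 μM NADPH in 100 mM potassium phosphate pH 6.0, 37 °C, duplicate. Compound at 33 μM final. NADPH fluorescence (ex 340/em 460 nm) read every 30 s for 10 min; inhibition from linear slope vs uninhibited enzyme (100%).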

| SMILES | inhibition [%] |
| --- | --- |
| CCOC(=O)Cn1nc2c(n1)[C@@]1(C)CC[C@H]3[C@@H](CC=C4C[C@@H](O)CC[C@@]43C)[C@@H]1C2 | 0 |
| Cn1nc2c(n1)[C@@]1(C)CC[C@H]3[C@@H](CC=C4C[C@@H](O)CC[C@@]43C)[C@@H]1C2 | 0 |
| CCn1nc2c(n1)[C@@]1(C)CC[C@H]3[C@@H](CC=C4C[C@@H](O)CC[C@@]43C)[C@@H]1C2 | 2.81 |
| CC(C)Cc1ccc(C(C)C(=O)O)cc1 (configuration not stated) | 43.9 |
| CC(=O)O[C@H]1CC[C@@]2(C)C(=CC[C@@H]3[C@@H]2CC[C@]2(C)c4nn(C(C)=O)nc4C[C@@H]32)C1 | 8.32 |

More lines, now with the values ahead:

| inhibition [%] | SMILES |
| --- | --- |
| 0 | Cn1nc2c(n1)[C@@]1(C)CC[C@@H]3c4ccc(OCc5ccccc5)cc4CC[C@H]3[C@@H]1C2 |
| 0 | CCCCCCCCn1nc2c(n1)[C@@]1(C)CC[C@@H]3c4ccc(OCc5ccccc5)cc4CC[C@H]3[C@@H]1C2 |
| 0 | C[C@]12CC[C@H](O)CC1=CC[C@@H]1[C@@H]2CC[C@]2(C)c3nn(Cc4ccccc4)nc3C[C@@H]12 |
| 0 | CCCCn1nc2c(n1)[C@@]1(C)CC[C@H]3[C@@H](CC=C4C[C@@H](O)CC[C@@]43C)[C@@H]1C2 |
| 0 | C[C@]12CC[C@@H]3c4ccc(OCc5ccccc5)cc4CC[C@H]3[C@@H]1Cc1nn(Cc3ccccc3)nc12 |
| 2.29 | C[C@]12CC[C@H](O)CC1=CC[C@@H]1[C@@H]2CC[C@]2(C)c3nn(CCN)nc3C[C@@H]12 |
| 0 | CCn1nc2c(n1)[C@@]1(C)CC[C@@H]3c4ccc(OCc5ccccc5)cc4CC[C@H]3[C@@H]1C2 |

Test system: MCF7
Test: Cytotoxicity against human MCF7 cells assessed as reduction in cell viability incubated for 72 hrs by resazurin assay
Conditions: MCF7, 72 h

| SMILES | IC50 [µM] |
| --- | --- |
| C[C@]12CC[C@H](O)CC1=CC[C@@H]1[C@@H]2CC[C@]2(C)c3nn(CCN)nc3C[C@@H]12 | 22.3 |
